Screening results (PubChem BioAssay)
Only some compounds are listed: those with a hit (about 1.7% of all), similar ones and a draw of the others.
eIF4H inh – human eIF4H binding inhibitors, primary screen, translation initiation inhibitor project, biochemical, uHTS, fluorescence polarization; eIF4H fluorescence polarization binding assay; 0.94% of 290,000 active; AID 2012, 2009; inhibition, % at 35 µM;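 further: calls also rest on retests at 20 µM and on dose response follow-up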
PABP polyA inh – PABP poly(A) RNA binding inhibitors, primary screen, biochemical, fluorescence polarization, uHTS | 1% of 290,000 active | AID 2014, 2009 | Polyadenylate-binding protein 1 (Homo sapiens), P11940 | inhibition, % at 35 µM;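 further: calls also rest on retests at 20 µM and on dose response follow-up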
MT1-MMP act inh – blockers of MT1-MMP proenzyme processing, primary screen, HT1080 RFP-PRO-GFP cells, GFP/RFP fluorescence | AID 651647, 2012 | GFP/RFP ratio fluorescence, overnight; percent of plate control window, DMSO zero | GFP/RFP ratio change, % at 20 µM | 0.061% of 360,000 active | Matrix metalloproteinase-14 (Homo sapiens), P50281;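 active means GFP/RFP ratio change of at least 30% with cell ATP level not reduced by more than half and red fluorescence within 50% of control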
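Assay system: HT1080 cells carrying an RFP-PRO-GFP reporter | Dosing: Single dose of 20 µM compound, 1% DMSO final | Incubation: Cells overnight before dosing, compound overnight, 37 °C, 5% CO2 | Evaluation: GFP/RFP fluorescence ratio | Control set: DMSO and RFP-L50D-GFP cell wells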
MLLE-PAM2 inh – inhibitors of PABP1 MLLE–PAM2 peptide binding, primary screen, biochemical, fluorescence polarization, FITC-PAM2, GST-MLLE; 0.36% of 360,000 active; Polyadenylate-binding protein 1 (Homo sapiens), P11940; inhibition, % at 20 µM; in the data active means inhibition above about 35%, passing the limit was not always enough;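 further: plate controls were DMSO wells with GST-MLLE for no effect and wells lacking GST-MLLE protein for full effect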
SKN-1 block – suppressors of acrylamide-induced Pgst-4::GFP reporter in worms, primary screen, SKN-1 inhibitor project, whole organism, uHTS, GFP/RFP fluorescence ratio, strain VP596 | C. elegans VP596 Pgst-4::GFP/RFP ratio, 24 h | inhibition, % at 21.8 µM | 0.49% of 360,000 active | AID 624304, 2012;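 active means interference check ratio from 0.5 to 1.5 plus GFP to RFP signal ratio inhibition reaching or exceeding a fixed threshold, cut at about 30% in these data, passing the limit was not always enough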
* marks the source's active call; other numbers are inactive results; i = inactive; u = inconclusive; x = no result shown; ! = a repeat was not active. Unless noted, how the calls were made is not given here.

SMILES | eIF4H inh | PABP polyA inh | MT1-MMP act inh | MLLE-PAM2 inh | SKN-1 block
CCOc1ccc(S(=O)(=O)NCC2(N3CCCCC3)CCCCC2)cc1 | x | x | 4.0 | -0.4 | 11.3
CCC(=O)NC(=S)Nc1ccc(NC(=O)c2cc3ccccc3o2)c(OC)c1 | -5.5 | 0.1 | 4.7 | 13.6 | -9.9
c1ccc(-n2nc3c(ccc4cnnc43)[nH]2)cc1 | 6.6 | -6.8 | 0.7 | -5.5 | 30.8*
COCCCNC(=O)CSc1ccsc1[N+](=O)[O-] | 3.4 | -12.9 | -0.7 | 13.5 | -10.2
Cc1ccc(C(O)c2ncc(-c3ccc(C(F)(F)F)cc3)[nH]2)cc1F (stereo not given) | x | x | 1.8 | 1.9 | -0.1
c1ccc2c(c1)OCCc1c-2[nH]c2ccccc12 | -6.3 | 2.5 | -2.0 | 6.4 | 51.9*
CCc1cc(=O)oc2cc(C)c(CN3CCCCC3)c(O)c12 | 69.7* | 78.6* | -2.5 | 34.4 | 1.8
O=C(Cc1cccc(C(F)(F)F)c1)NCC(=O)Nc1cc(Cl)ccc1Cl | -3.6 | 6.3 | 1.3 | 0.7 | -0.9
COc1ccc(CCNC(=O)CNC(=O)c2ccccc2Br)cc1OC | 2.0 | -0.8 | -0.5 | -6.9 | 20.7
COC(=O)c1ccc(-n2c(C)cc(C(=O)CSc3ccc(NC(C)=O)cc3)c2C)cc1 | -5.3 | -8.6 | -2.1 | 29.4 | 10.4
CCOC(=O)c1cc2sc(C)cc2n1CCCN1C(=O)c2ccccc2C1=O | -9.2 | -6.8 | -3.7 | 17.5 | -14.2
CCc1cc2c(=O)nc3n(c2s1)Cc1ccccc1/C3=C(/O)c1ccccc1Cl | 98.3 | 107.8 | -15.0 | 16.6 | 22.1
CC(Cc1ccccc1)C(=O)NCc1ccncc1 (stereo not given) | 5.6 | 4.9 | -0.3 | 5.0 | 24.8
Cc1ccccc1NC(=O)CSc1ccc(-c2ccco2)nn1 | u | 0.3* | 3.3 | 16.2 | 7.7
O=C(Nc1nccs1)c1ccc(-c2ccccc2[N+](=O)[O-])o1 | 18.2 | 16.1 | 0.9 | -9.7 | 36.1*
Cc1cc(C)c(S(=O)(=O)N2CCCC(C(=O)NCc3cccnc3)C2)c(C)c1 (stereo not given) | -18.8 | 2.5 | -1.6 | 4.7 | -5.6
C/C(=N\NC(=O)CNC(=O)c1ccccc1Br)c1ccco1 | -8.4 | -7.2 | 2.7 | -1.1 | 11.0
C=CCSC1=C(C#N)C(c2ccccc2OCC)C(C#N)C(=O)N1 (stereo not given) | 1.4 | -0.2 | -2.8 | 41.0* | 3.3
O=C(NC1CCCCCC1)C1CCN(S(=O)(=O)c2ccccc2)CC1 | -12.1 | -2.5 | -1.3 | -2.3 | -1.7
CCC(=O)c1ccc(OCC(=O)OCC(=O)Nc2cccc(S(=O)(=O)N3CCOCC3)c2)cc1 | x | x | 1.9 | -1.4 | 7.2
O=C(Nc1ccc(F)c(F)c1)C1CCN(S(=O)(=O)c2cccs2)CC1 | x | x | -4.2 | 4.5 | 18.3
CCCn1c(/C=C/c2ccccc2)nc2ccccc21 | -0.3 | -0.8 | -2.7 | 9.9 | 0.4
COCCNS(=O)(=O)c1ccc2c(c1)oc(=O)c1cc(S(=O)(=O)NCCOC)ccc12 | -1.1 | 88.2* | x | x | x
CCCCn1nc(C(=O)Nc2cc(C(F)(F)F)ccc2N2CCOCC2)ccc1=O | x | x | -6.7 | 8.2 | 1.8
COc1cc(/C=N/N2C(=O)CSC2=S)cc(Br)c1O | 18.2 | -6.1 | -43.4 | -110.8 | 43.4*
SMILES | eIF4H inh | PABP polyA inh | MT1-MMP act inh | MLLE-PAM2 inh | SKN-1 block
O=C(c1ccccn1)c1cc2ccccc2n1S(=O)(=O)c1ccccc1 | 5.1 | 10.8 | -1.2 | 16.4 | 5.3
CCN(CC)c1nc2ccccc2nc1C(C#N)C(=O)NCCCOC (stereo not given) | 20.7 | 5.2 | -2.1 | -17.7 | 10.2
Cc1ccc(NC(=O)c2cccc(NC(=O)CC3SC(N4CCCCC4)=NC3=O)c2)nc1 (stereo not given) | x | x | -1.9 | -4.0 | 3.2
CC(C)(C)[C@H]1COC(=O)[C@H](NC(=O)OCC2c3ccccc3-c3ccccc32)C/C=C\C[C@@H](CC(=O)N(CCO)Cc2ccccc2)C(=O)N1 | x | x | 2.2 | 2.7 | 4.8
CCN(CC)S(=O)(=O)c1ccc(N2CCOCC2)c(NC(=O)c2ccc(C#N)cc2)c1 | 3.8 | 5.7 | 5.3 | 24.0 | 7.3
CCCc1nc2sc3ccccc3c(=O)c2c(=O)n1Cc1ccco1 | 64.0* | 48.8* | -22.6 | 27.1 | -7.7
O=C1CCn2c1c(O)c1ccccc1c2=O | x | x | -37.5 | 44.6* | -2.3
Cc1ccc(NC(=O)CN2C(=O)N/C(=C/c3cc(C)n(-c4cccc(C(=O)O)c4)c3C)C2=O)cc1 | 86.2* | 26.5* | -2.4 | 17.7 | 8.5
COc1ccc(NCC(=O)N/N=C/C=C/c2ccccc2[N+](=O)[O-])cc1 | -2.1 | 66.2* | -1.4 | 12.2 | -4.6
COC(=O)CCCC1=CC2=CC(=O)C(C)(OC(=O)c3cccs3)C(=O)C2=CN1C1CC1 (stereo not given) | 87.4* | 55.1* | 3.6 | 18.7 | 7.5
CCOC(=O)N1C=CC=C[C@@H]2[C@@H](N3C(=O)c4ccccc4C3=O)C(=O)N21 | -0.5 | 92.8* | -0.9 | 9.1 | 6.5
Fc1ccc(C[n+]2csc3ccccc32)cc1 | -12.4 | -14.1 | -4.0 | 41.5* | 12.5
CCN1CCN(c2cc(C)c3cc(NC(=S)N4CCCCC4)ccc3n2)CC1 | -1.3 | 1.6 | 2.1 | -60.2 | 37.5*
COc1ccc(-c2csc(C(NC(C)=O)c3ccccc3)n2)cc1 (stereo not given) | x | x | -0.9 | 9.0 | -1.2
O=C(COC(=O)/C=C/c1ccco1)Nc1ccccc1 | -1.6 | 6.5 | 2.4 | -10.2 | 0.0
O=C(/C=C/Nc1ccc(Br)cc1F)c1ccccc1 | 5.1 | 4.0 | -3.2 | -84.8 | 50.1*
COc1cc(NC(=O)c2ccccc2)c(OC)cc1NC(=O)Cc1ccc(F)cc1 | 2.2 | 12.9 | 4.1 | -4.0 | -11.4
COc1ccc(OCC(=O)Sc2ccc(C)cc2)cc1 | 1.7 | 3.1 | 1.5 | 18.1 | 43.3*
COc1cc2ccccc2cc1C(=O)Nc1nccs1 | -9.4 | -3.6 | -5.1 | -8.8 | 57.6*
COc1cc(CCC(=O)OCC(=O)Nc2ccc(F)cc2F)cc(OC)c1OC | 0.6 | 12.1 | -0.3 | -10.8 | 40.5*
CCOC(=O)C(C)On1c(-c2ccc(Cl)cc2)nc2ccc([N+](=O)[O-])cc21 (stereo not given) | 2.3 | -0.5 | -8.7 | 0.8 | 41.2*
CC(CCc1ccccc1)NS(=O)(=O)c1ccc(Cl)c(C(=O)O)c1 (stereo not given) | 4.9 | 16.8 | 0.7 | -5.3 | -2.2
C=CC[C@H](CC(=O)NCCO)C(=O)N[C@H](COC(=O)[C@H](CC=C)CC(=O)OC(C)(C)C)Cc1c[nH]c2ccccc12 | x | x | -0.8 | -1.0 | -4.9
Cc1cc2nn(-c3ccc(F)cc3)nc2cc1N | -9.9 | 12.4 | -3.1 | -24.2 | 39.4*
CSC(=NCCCN1CCOCC1)NS(=O)(=O)c1cccs1 | -8.9 | -4.6 | 2.5 | 12.5 | 43.3*!
